In ChEMBL document CHEMBL3098033, “Design, synthesis and biological evaluation of imine resveratrol derivatives as multi-targeted agents against Alzheimer's disease” (Eur J Med Chem, 2014):
Active and inactive are the calls of the source. The rule behind the calls is not given here.

Tests used:
[1] = molecular target: Amyloid-beta precursor protein (Homo sapiens) (UniProt P05067); test: Inhibition of amyloid beta (1 to 42) (unknown origin) self-induced aggregation at 20 uM after 46 to 48 hrs by thioflavin-T based fluorometric assay
How it was run: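 HFIP-pretreated Aβ(1–42) redissolved at 25 μM in 50 mM phosphate buffer, pH 7.4. Compound at 20 μM final, with 10% final solvent, run in independent triplicates with a solvent control. Incubated in the dark at room temperature for 46–48 h without agitation. 5 μM ThT in glycine-NaOH pH 8.0 added, ex/em 446/490 nm. Inhibition = 100 − (IFi/IFo × 100).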

[2] = system: Radical scavenging activity; test: Antioxidant activity assessed as DPPH free radical scavenging activity after 30 mins by spectrophotometric analysis; assay type: functional
How it was run: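 Methanolic DPPH at 400 μM combined with serially diluted sample (1:9 by volume), 30 min at 37 °C in the dark, absorbance at 517 nm. Scavenging % = [1 − (A − C)/B] × 100, with a sample-only blank and MeOH as negative control. IC50 values are mean ± SD of three determinations.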

[3] = molecular target: Amyloid-beta precursor protein (Homo sapiens) (UniProt P05067); test: Inhibition of Cu2+-induced amyloid beta (1 to 42) (unknown origin) aggregation at 50 uM after 24 hrs by thioflavin-T based fluorometric assay
How it was run: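 Aβ(1–42) at 25 μM final in HEPES pH 6.6 with NaCl, with or without 25 μM Cu2+, plus 50 μM compound, incubated at 37 °C for 24 h. Sample diluted into 50 mM glycine-NaOH pH 8.0 containing 5 μM ThT, read at ex/em 446/490 nm. Mean ± SD of three independent experiments.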

[4] = Cytotoxicity against human SH-SY5Y cells assessed as reduction of cell viability at 1 to 50 uM after 24 hrs by MTT assay; assay type: cell-based
How it was run: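 SH-SY5Y cells grown in EMEM/Ham's F-12 (1:1) with 10% FBS, penicillin and streptomycin, 37 °C, 5% CO2. Seeded at 1×10^4 cells/well, switched to serum-free medium, exposed to compound for 24 h. MTT 4 h at 37 °C, formazan dissolved in DMSO, A570 with 630 nm reference. Mean ± SD of three independent experiments.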

SH-SY5Y [5] = test: Neuroprotective activity in human SH-SY5Y cells assessed as inhibition H2O2-induced reduction of cell viability at 1.25 to 10 uM after 24 hrs by phase-contrast micrograph analysis; assay type: functional, cell-based; conditions: in the assay text read “MTT assay” for “phase-contrast micrograph analysis”
How it was run: (§1)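 SH-SY5Y cells seeded at 1×10^4 cells/well. After 24 h, medium replaced with compound (1.25, 2.5, 5, 10 μM) for 24 h at 37 °C. Cells then exposed to 100 μM H2O2 for 24 h and assessed by MTT, with phase-contrast images (200×). Viability given relative to cells without H2O2, three independent experiments.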

[6] = Metal chelating activity of the compound assessed as Cu2+-compound complex formation at 25 uM by UV-vis spectrometry; assay type: physicochemical
How it was run: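 Difference UV–vis spectra obtained by subtracting metal-alone and compound-alone spectra from the spectra of the mixture. Stoichiometry assessed with ligand fixed at 25 μmol/L and Cu2+ titrated from 2 to 50 μmol/L.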

[7] = Ratio of resveratrol IC50 to compound IC50 for DPPH free radical scavenging activity
[8] = molecular target: Amyloid-beta precursor protein (Homo sapiens) (UniProt P05067); test: Inhibition of Cu2+-induced amyloid beta (1 to 42) (unknown origin) aggregation assessed as reduction of H2O2 production at 800 nM after 30 mins by HRP/Amplex red assay
How it was run: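 Mixture of CuCl2 400 nM, Aβ, compound 800 nM (1% DMSO) and sodium ascorbate 10 μM in phosphate buffer, 30 min at room temperature. Amplex Red/HRP working solution then added and incubated a further 30 min at room temperature. Fluorescence read at ex/em 530/590 nm, at least three measurements.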

[9] = Metal chelating activity of the compound assessed as Fe2+-compound complex formation at 25 uM by UV-vis spectrometry; assay type: physicochemical
SH-SY5Y [10] = test: Neuroprotective activity in human SH-SY5Y cells assessed as inhibition H2O2-induced reduction of cell viability at 10 uM after 24 hrs by phase-contrast micrograph analysis; assay type: functional, cell-based; how it was run: as §1

Sequence of Amyloid-beta precursor protein (Homo sapiens) (P05067 whole entry): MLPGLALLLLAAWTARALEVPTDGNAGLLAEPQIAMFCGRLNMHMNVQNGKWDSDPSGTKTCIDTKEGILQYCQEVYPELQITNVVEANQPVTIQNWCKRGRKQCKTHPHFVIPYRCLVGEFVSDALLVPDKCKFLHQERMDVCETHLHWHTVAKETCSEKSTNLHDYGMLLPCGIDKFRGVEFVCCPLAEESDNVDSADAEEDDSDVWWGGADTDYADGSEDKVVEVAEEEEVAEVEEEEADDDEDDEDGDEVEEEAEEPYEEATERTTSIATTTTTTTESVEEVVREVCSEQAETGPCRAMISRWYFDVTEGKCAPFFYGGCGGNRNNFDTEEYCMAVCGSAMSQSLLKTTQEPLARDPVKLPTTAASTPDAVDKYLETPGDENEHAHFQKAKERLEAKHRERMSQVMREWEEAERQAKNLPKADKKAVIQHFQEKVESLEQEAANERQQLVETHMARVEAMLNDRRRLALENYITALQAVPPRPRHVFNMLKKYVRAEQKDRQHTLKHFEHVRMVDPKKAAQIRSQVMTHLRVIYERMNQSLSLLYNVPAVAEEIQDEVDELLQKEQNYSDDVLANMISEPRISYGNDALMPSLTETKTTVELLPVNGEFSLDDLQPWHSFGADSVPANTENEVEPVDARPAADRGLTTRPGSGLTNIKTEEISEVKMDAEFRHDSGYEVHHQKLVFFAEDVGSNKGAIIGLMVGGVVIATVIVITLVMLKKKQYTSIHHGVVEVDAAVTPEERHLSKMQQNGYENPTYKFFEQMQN

inhibition [1] [%]	IC50 [2] [µM]	Structure (SMILES)	other results
67.8	41.3	Oc1ccccc1/N=C/c1ccc(F)cc1	
27.8	> 2000	Oc1ccccc1/C=N/c1ccccc1F	
70.9	26.5	Oc1ccc(/C=N/c2ccccc2O)cc1	inhibition [3]: 83.7%; Activity [4]: Non-toxic; Activity (SH-SY5Y [5]): Active
64.6	14.1	Oc1ccc(/C=N/c2ccccc2O)cc1O	inhibition [3]: 68.1%; Activity [4]: Non-toxic; Activity [6]: Active; Ratio IC50 [7]: 7.7; Activity (SH-SY5Y [5]): Active; inhibition [8]: 80%; Activity [9]: Active
66.1	> 2000	Oc1cccc(/N=C/c2ccccc2O)c1	
69.4	43.9	Oc1ccccc1/N=C/c1ccccc1F	
39.4	28.5	COc1ccc(/C=N/c2ccccc2O)cc1OC	
67.2	51.8	Oc1ccccc1/C=N/c1ccccc1O	
71.2	399	Oc1ccc(/N=C/c2ccccc2O)cc1	
44.9	> 2000	Oc1ccccc1/C=N/c1ccccc1 [2-((PHENYLIMINO)METHYL)PHENOL]	
		Oc1c(I)cc(Cl)c2cccnc12	inhibition [3]: 66.7%; inhibition [8]: 75%
24.9	> 2000	Oc1ccccc1/C=N/c1ccc(F)cc1	
		O=C(O)CN(CCN(CC(=O)O)CC(=O)O)CC(=O)O	inhibition [8]: > 90%
64.2	109	Oc1ccc(/C=C/c2cc(O)cc(O)c2)cc1 [RESVERATROL]	Activity (SH-SY5Y [10]): Active
35.7	32.7	COc1ccc(/C=N/c2ccccc2O)cc1	
31.3	> 2000	Oc1ccccc1/C=N/c1cccc(F)c1	
55.8	45.1	CN(C)c1ccc(/C=N/c2ccccc2O)cc1	
63.1	37.8	Oc1ccc(/C=N/c2ccccc2O)c(O)c1	
51.7	39.9	Oc1ccccc1/N=C/c1ccccc1	
33.8	> 2000	Oc1ccc(Cl)cc1/C=N/c1ccccc1	
67.6	36.8	Oc1ccccc1/N=C/c1cccc(F)c1	inhibition [3]: 70.2%; Activity [4]: Non-toxic; Activity (SH-SY5Y [5]): Active
29	794	COc1ccc(O)c(/C=N/c2ccccc2)c1	
64.3	66.6	Oc1cccc(/C=N/c2ccccc2O)c1	
